Screens deposited in PubChem BioAssay by Sanford-Burnham Center for Chemical Genomics.
An excerpt weighted towards active compounds, which were near 4.1% of everything screened.
UPR CHOP act = activators of apoptotic CHOP UPR arm, primary screen, cell-based, CHO-CHOP luciferase reporter, luminescence, uHTS; UPR activation; percent of tunicamycin response over DMSO baseline; activation, % at 10 µM; 330,000 compounds, 0.34% hits; AID 449763, 2010;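 active = at 10 µM dose, activation of 40% or more, normalized to positive control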
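Evaluation: % reporter activation, DMSO baseline versus tunicamycin full activation; System: CHO-CHOP luciferase reporter cell line; Input: 500 cells/well; Incubation: 6 h compound treatment, 37 °C; Measured by: Steady-Glo luciferase luminescence; Dosing: one dose, 10 µM in 0.5% DMSO; Buffer or medium: F12 medium, 10% FBS; Benchmarks: positive tunicamycin 10 µg/mL, negative DMSO alone.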
UBC13 polyUb = UBC13 polyubiquitin chain formation inhibitors, primary screen, biochemical, TR-FRET, uHTS. Ubiquitin-conjugating enzyme E2 N (Homo sapiens), P61088. inhibition, % at 20 µM. 330,000 compounds, 0.47% hits; in the data active = inhibition above about 45%, passing the limit was not always enough
Target sequence (P61088 whole entry, looked up): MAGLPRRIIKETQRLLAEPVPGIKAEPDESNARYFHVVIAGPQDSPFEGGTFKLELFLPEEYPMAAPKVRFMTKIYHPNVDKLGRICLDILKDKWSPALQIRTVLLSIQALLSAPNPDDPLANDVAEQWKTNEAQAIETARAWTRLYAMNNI
Mdm2-MdmX inh = inhibitors of human Mdm2-MdmX association, primary screen, cell-based, luminescence, split luciferase, SaOS-2, uHTS; Protein Mdm4 (Homo sapiens) + E3 ubiquitin-protein ligase Mdm2 (Homo sapiens), …; SaOS-2 split-luciferase Mdm2/MdmX complementation; inhibition, % at 8 µM; 330,000 compounds, 3% hits;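 active = inhibition of at least 50% at 8 µM in the primary screen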
XBP1 UPR activ = activators of adaptive XBP1 UPR arm, primary screen, cell-based, CHO-XBP1 luciferase reporter, luminescence, uHTS; AID 463104, 2010; activation, % at 20 µM; 330,000 compounds, 0.33% hits; IRE1-XBP1 UPR activation; percent of tunicamycin response, DMSO as zero;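 active = versus positive control, 20 µM dose yields 30% or more activation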
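Material: IRE1-XBP1 luciferase reporter CHO line / Quantity: one thousand reporter cells per well / Buffer or medium: F12 with 10% serum / Compound: 20 µM single concentration, DMSO 1% / Times: 6 h treatment, 37 °C / Detection: Steady-Glo luciferase glow luminescence, 10 min after reagent addition / Benchmarks: tunicamycin high, DMSO low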
Apaf1 inhib = inhibitors of human Apaf-1 apoptosome, primary screen, biochemical, DEVD-Rh110 fluorescence, uHTS. inhibition, % at 20 µM. 330,000 compounds, 0.71% hits. reconstituted apoptosome caspase-3 activity. Apoptotic protease-activating factor 1 (Homo sapiens), O14727; active = inhibition of at least 40% at 20 µM
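Material: cell-free apoptosome with Apaf-1, procaspase-3 and caspase-9; Buffer or medium: Hepes pH 7.5 with detergent and BSA; Reagent: cytochrome c trigger plus (Z-DEVD)2-Rh110 caspase-3 substrate; Times: compound with Apaf-1, dATP, procaspase-3 30 min, then 50 min reaction, room temperature; Technique: Rh110 fluorescence intensity.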
Mdm2 MdmX conf = Mdm2-MdmX complex disruptors, retested hits, confirmation, luminescence, single concentration. Mdm2-MdmX binding, luminescent assay. inhibition, % at 8 µM. AID 489028, 2010. 10,000 compounds, 55% hits. shares compounds with Mdm2-MdmX inh; in the data active = inhibition above about 40%
FLuc counter = full-length luciferase signal inhibition, confirmation, counter-screen for Mdm2/MdmX interaction inhibitor project, cell-based, single concentration, SaOS-2; shares compounds with Mdm2-MdmX inh; SaOS-2 full-length luciferase counterscreen, luminescence; inhibition, % at 8 µM; 6,200 compounds, 77% hits; AID 504607, 2011;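 active = mean inhibition at 8 µM reaching about 37%, which flags the compound as non-specific, limit read from the data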;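 note: p53-null SaOS-2 cells with luciferase driven by a doxycycline-inducible promoter; compound on cells about two nights before reading with doxycycline added after day one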
Of the large screens only hits and unclear results are named; the others gave an inactive call (follow-up assays come after a bar, where shown); ! = not confirmed by another sample.

CC(C)[C@@]1(c2ccc(Cl)cc2)ON(c2ccccc2C(F)(F)F)C1=O	Mdm2-MdmX inh 75 | Mdm2 MdmX conf 44 | FLuc counter 50
O=C1c2cccc3cc([N+](=O)[O-])cc(c23)C(=O)N1CCN1CCCC1	Mdm2-MdmX inh 90.0 | Mdm2 MdmX conf 95.8 | FLuc counter 52.6
CC(=O)NNc1cc(N2CCOCC2)nc(N2CCOCC2)n1	none
O=C(Nc1ccc(N2CCOCC2)cc1)c1ccc(COc2ccccc2)cc1	none
COc1ccc(NC(=O)CCOc2cc(C)ccc2C)cc1S(=O)(=O)N1CCCCC1	none
Cc1ccc2c(c1)c1c3n2CCN(C(=O)CCl)C3CCC1 (stereo unspecified)	Mdm2-MdmX inh 50.7 | Mdm2 MdmX conf inactive | FLuc counter 91.7
CCCCNC(=O)C1CCN(Cc2ccc(OCc3ccccc3)c(OC)c2)CC1	none
O=C(CSc1nc(C2CC2)nc2c1cnn2-c1ccccc1)Nc1c[nH]c(=O)[nH]c1=O	none
CC(C)CNC(=O)CSc1ccc(S(=O)(=O)N2CCN(C)CC2)cn1	none
COc1ccc(N(CC(=O)NCCc2ccc(Cl)cc2)S(=O)(=O)c2c(C)[nH]c(=O)[nH]c2=O)cc1	none
O=C(NCC(c1ccco1)N1CCCCC1)c1cccc(S(=O)(=O)Nc2ccc(F)cc2)c1 (stereo unspecified)	none
CCn1c(SCC(=O)NC2CCCC2)nnc1-c1cccnc1	none
Cc1nc2c(C)cccc2c2c1CCN2c1ccccc1F	none
C[C@@H](CN1C2=NC[C@H](Cc3ccc(O)cc3)N2C[C@H]1Cc1ccc(O)cc1)NC(=O)CCC1CCCCC1	none
O=C(c1ccco1)N1CCN(c2nc3ccccc3n3nnnc23)CC1	none
Cc1ccccc1NC(=O)NC1(C(=O)NCc2ccco2)CCCCC1	none
CCc1ccc(CCC(=O)Nc2sc3c(c2C#N)CCCC3)o1	Mdm2-MdmX inh 50 | Mdm2 MdmX conf 68 | FLuc counter 83
C=CCOc1ccccc1CN(C(=O)CCl)c1ccc2c(c1)OCO2	Mdm2-MdmX inh 89.7 | Mdm2 MdmX conf 80.9 | FLuc counter inactive
CCOC(=O)c1c(/N=C/c2cccc([N+](=O)[O-])c2O)sc(C)c1C	none
CCN1CCN(c2ccc(Nc3ccnc4ccccc34)cc2)CC1	Mdm2-MdmX inh 87 | Mdm2 MdmX conf 84 | FLuc counter inactive
Cc1cc(C(F)(F)F)c(C#N)c(SCC(=O)Nc2nc3ccccc3s2)n1	Mdm2-MdmX inh 66 | Mdm2 MdmX conf 82 | FLuc counter 142
CCN1CCN(S(=O)(=O)c2ccc(OC)c(NC(=O)c3ccccc3)c2)CC1	none
O=S(=O)(c1ccc(S(=O)(=O)N2CCCC2)cc1)N1CCCCCC1	none
O=C(c1cnc2n(c1=O)CCS2)N1CCN(c2ccc([N+](=O)[O-])cc2)CC1	none
CNC(=O)c1[nH]nc2c1CCc1ccccc1-2	none
CCc1ccc(/C=C/c2c[nH]c3ccccc23)[n+](CC)c1	Mdm2-MdmX inh 53.4 | Mdm2 MdmX conf 44.0 | FLuc counter 58.9
COc1ccc(-c2nc(CN3CCN(c4cc(C)nc(C)c4)CC3)c(C)o2)c2ccccc12	Mdm2-MdmX inh 97 | Mdm2 MdmX conf 48 | FLuc counter inactive
Cc1ccc2nc(-c3cc(-c4ccccc4)no3)cn2c1	Mdm2-MdmX inh 70 | Mdm2 MdmX conf inactive
Cc1nc(-c2ccccn2)nc(N(C)c2ccccc2)c1Cl	none
Cc1cc(C)c(-n2c(SCCS(=O)(=O)c3ccc(F)cc3)n[nH]c2=O)c(C)c1	none
Cc1cccn2c(=O)c(C=NCCO)c(Nc3ccc(Cl)cc3)nc12	Mdm2-MdmX inh 53 | Mdm2 MdmX conf inactive
c1ccc([C@H]2CNCCN2CCc2cccc3ccccc23)cc1	Mdm2-MdmX inh 57, Apaf1 inhib 55 | Mdm2 MdmX conf inactive
N/C(=N\OC(=O)c1ccccc1)c1ccccn1	none
Cc1ccc2nc(NC(=O)CN(C)S(=O)(=O)c3cccc4nsnc34)sc2c1	Mdm2-MdmX inh 54.8 | Mdm2 MdmX conf 69.3 | FLuc counter 58.0
COc1ccc(-c2cn[nH]c2-c2ccc(O)cc2O)cc1	Mdm2-MdmX inh 71 | Mdm2 MdmX conf 70 | FLuc counter inactive
Cc1nc(S(=O)(=O)c2ccc(Cl)cc2)c(N(C)C)o1	none
O=c1oc(-c2ccccc2)cc(Cl)c1Cl	UPR CHOP act 58, Mdm2-MdmX inh 94 | Mdm2 MdmX conf 81 | FLuc counter inactive
Cc1ccc(-n2c(-c3ccccc3)c[n+]3c2CCc2ccccc2-3)c(C)c1	Mdm2-MdmX inh 82 | Mdm2 MdmX conf 66 | FLuc counter inactive
CC(C)C[C@H](NC(=O)c1[nH]cnc1C(=O)N[C@H](C)c1ccccc1)C(=O)OC(C)(C)C	none
COc1cccc(C#Cc2c(C=O)n(C)c3ccccc23)c1	UBC13 polyUb inconclusive, Mdm2-MdmX inh 66 | Mdm2 MdmX conf inactive | FLuc counter 70
CS(=O)(=O)N(CC(=O)N1CCOCC1)c1ccccc1Br	none
C/C(N)=C(/C#N)C(=O)COC(=O)c1cc(C)n(-c2ccc(F)cc2)c1C	Mdm2-MdmX inh 80 | Mdm2 MdmX conf inactive
N#CC1=C(SCC(N)=O)NC2=C(C(=O)c3ccccc32)C1c1ccc(Cl)cc1 (stereo unspecified)	Mdm2-MdmX inh 50 | Mdm2 MdmX conf inactive
C[C@@H]1COC(=O)[C@@H](NC(=O)OCC2c3ccccc3-c3ccccc32)C/C=C\C[C@@H](CC(=O)N(CCO)Cc2ccccc2)C(=O)N1	none
O=CN/N=C/c1c(O)ccc2ccccc12	Mdm2-MdmX inh 50.4 | Mdm2 MdmX conf inactive
CC[C@H](C)C(=O)O[C@H]1C[C@@H](C)C=C2C=C[C@H](C)[C@H](CC[C@@H]3C[C@@H](O)CC(=O)O3)[C@H]21	Mdm2-MdmX inh 53! | Mdm2 MdmX conf inactive
COc1ccc(/C(N)=N/OC(=O)c2ccc(OC)c([N+](=O)[O-])c2)cc1OC	Mdm2-MdmX inh 71 | Mdm2 MdmX conf inactive
Nc1c(C(=O)c2ccccc2O)cnn1-c1ccc(S(=O)(=O)N2CCOCC2)cc1[N+](=O)[O-]	Mdm2-MdmX inh 70 | Mdm2 MdmX conf inactive
COc1cc(OC)cc(C(=O)Nc2ccccc2C(=O)NC2CC2)c1	none
CCc1nc2c(c(=O)c3ccccc3n2C)c(=O)n1CCc1ccc(OC)cc1	Mdm2-MdmX inh 87.9 | Mdm2 MdmX conf 65.8 | FLuc counter 122.6
